{
  "source": "paper PMC3993931",
  "about": "(Journal of Medicinal Chemistry, 2014)",
  "key": {"HCT116 cells": {"tested_on": "HCT116 cells", "assay": "Cell viability assay", "format": "cell-based, human", "details": "for IC50: Homo sapiens, HCT-116, read-out: antiproliferative activity", "in_short": "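HCT116 cells (ATCC) were grown in DMEM with 10% FBS at 37 °C, 5% CO2. They were seeded at 1 × 10^4 cells/well and treated 24 h later with a range of test-compound concentrations or 1% EtOH solvent control. After 48 h, viability was read by MTT per the kit instructions.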"}, "[1]": {"assay": "Aqueous stability, pH 4.88", "format": "physicochemical", "details": "Figure 3 conditions generally, especially acidic (pH 4.88)"}, "[2]": {"tested_on": "met proto-oncogene receptor (MET)", "assay": "Immunoblot analysis for RTK", "format": "cell-based, human", "details": "HCT116, 24 h", "in_short": "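HCT116 cells were seeded at 4 × 10^5 cells/well in 6-well plates and dosed the next day with graded test-compound concentrations or 1% EtOH. After 24 h, whole-cell lysates were made in PhosphoSafe buffer, protein was quantified by BCA, and equal protein was run on 4–12% SDS-PAGE. Blots on PVDF were probed with anti-Met plus secondary antibody, with chemiluminescent detection.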"}, "[3]": {"details": "cited from earlier work"}, "[4]": {"tested_on": "colorectal tumor xenograft", "details": "cited from earlier work"}, "HCT116 xenograft": {"tested_on": "HCT116 xenograft", "assay": "In vivo efficacy, HCT116 xenograft mouse model"}, "VEGFR2": {"tested_on": "VEGFR2", "assay": "Immunoblot of xenograft tumors for RTK", "format": "in vivo, mouse", "details": "higher dose (0.25 mg/kg), end of efficacy study"}},
  "data": [
    {"compound": "CC[C@H](C)[C@H]1C(=O)N2CCC[C@H]2C(=O)O[C@H](C(C)(C)C)C[C@@H](C)C[C@H](O)CC2=N[C@@H](CCC(=O)N[C@@H](Cc3ccc(OC)cc3)C(=O)N(C)[C@@H](C)C(=O)N1C)CS2", "note": "[Compound 1b, Apratoxin S7]", "values": [
      {"measurement": "IC50", "setting": "HCT116 cells", "result": "1 to 2", "unit": "nM"},
      {"measurement": "relative in vitro stability", "setting": "[1]", "result": "somewhat less stable than 1c"}
    ]},
    {"compound": "CC[C@H](C)[C@H]1C(=O)N2CCC[C@H]2C(=O)O[C@H](C(C)(C)C)C[C@@H](C)C[C@H](O)[C@H](C)C2=N[C@H](CCC(=O)N[C@@H](Cc3ccc(OC)cc3)C(=O)N(C)[C@@H](C)C(=O)N1C)CS2", "note": "[Compound 1d, Apratoxin S9]", "values": [
      {"measurement": "potency in reducing MET levels", "setting": "[2]", "result": "picomolar (subnanomolar) potency"},
      {"measurement": "fold potency over the other apratoxins", "setting": "HCT116 cells; all three assays (cell growth, MET levels, VEGF-A secretion)", "result": "2–3 fold"},
      {"measurement": "relative in vitro stability", "setting": "[1]", "result": "slightly enhanced compared with that of 1a"}
    ]},
    {"compound": "CC[C@H](C)[C@H]1C(=O)N2CCC[C@H]2C(=O)O[C@H](C(C)(C)C)C[C@@H](C)C[C@H](O)[C@@H](C)C2=N[C@@H](CCC(=O)N[C@@H](Cc3ccc(OC)cc3)C(=O)N(C)[C@@H](C)C(=O)N1C)CS2", "note": "[Compound 34-epi-1a, apratoxin S6]", "values": [
      {"measurement": "potency relative to 1a", "setting": "[3]; ref 2a", "result": "same potency"}
    ]},
    {"compound": "CC[C@H](C)[C@H]1C(=O)N2CCC[C@H]2C(=O)O[C@H](C(C)(C)C)C[C@@H](C)C[C@H](O)[C@H](C)C2=N[C@@H](CCC(=O)N[C@@H](Cc3ccc(OC)cc3)C(=O)N(C)[C@@H](C)C(=O)N1C)CS2", "note": "[Compound 1a, apratoxin S4]", "values": [
      {"measurement": "potency and efficacy versus apratoxin A", "setting": "[4]; colorectal tumor xenograft model ref 2a", "result": "greater potency and efficacy"},
      {"measurement": "tolerability in vivo", "setting": "[4]; ref 2a", "result": "much better tolerated"},
      {"measurement": "relative in vitro stability", "setting": "[1]", "result": "somewhat less stable than 1c"}
    ]},
    {"compound": "CC[C@H](C)[C@H]1C(=O)N2CCC[C@H]2C(=O)O[C@H](C(C)(C)C)C[C@@H](C)C/C=C/C2=N[C@@H](CCC(=O)N[C@@H](Cc3ccc(OC)cc3)C(=O)N(C)[C@@H](C)C(=O)N1C)CS2", "note": "[apratoxin E]", "values": [
      {"measurement": "activity relative to other apratoxins", "setting": "[3]; ref 1c", "result": "much reduced activity"}
    ]},
    {"compound": "CC[C@H](C)[C@H]1C(=O)N2CCC[C@H]2C(=O)O[C@H](C(C)(C)C)C[C@@H](C)C[C@H](O)C(C)(C)C2=N[C@@H](CCC(=O)N[C@@H](Cc3ccc(OC)cc3)C(=O)N(C)[C@@H](C)C(=O)N1C)CS2", "note": "[Compound 1c, Apratoxin S8]", "values": [
      {"measurement": "tumor growth inhibition", "setting": "HCT116 xenograft; 0.1 mg/kg (~2 μg/mouse) daily ip for 16 days", "result": "about 50%"},
      {"measurement": "effect on tumor growth", "setting": "HCT116 xenograft; 0.25 mg/kg (~5 μg/mouse) daily ip for 16 days", "result": "strongly retarded the tumor growth"},
      {"measurement": "signs of toxicity (weight loss, abnormal behavior)", "setting": "HCT116 xenograft; 0.1 and 0.25 mg/kg daily ip for 16 days", "result": "did not observe signs of toxicity"},
      {"measurement": "VEGFR2 expression levels in tumors", "setting": "VEGFR2", "result": "detectable reduction in VEGFR2 expression levels"},
      {"measurement": "IC50", "setting": "HCT116 cells", "result": "1 to 2", "unit": "nM"}
    ]}
  ]
}
